According to ChEMBL document CHEMBL4325889, “Natural products hybrids: 3,5,4'-Trimethoxystilbene-5,6,7-trimethoxyflavone chimeric analogs as potential cytotoxic agents against diverse human cancer cells” (Eur J Med Chem, 2019):

Columns and labels:
Format in all cases: functional
[1] = tested on: CCRF-CEM; assay: Growth inhibition of human CCRF-CEM cells at 10 uM after 48 hrs by SRB assay relative to control; conditions: read-out: GI
Summary of the method: (§1)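 Screened at the National Cancer Institute by the standard NCI protocol using the sulforhodamine B assay, which measures cellular protein. Single dose of 10 µM. Result is percent growth inhibition; values above 100% mean cell number fell below the initial population. Values are the average of duplicates.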

[2] = tested on: HL-60(TB); assay: Growth inhibition of human HL-60(TB) cells at 10 uM after 48 hrs by SRB assay relative to control; conditions: HL-60, 48 h, read-out: GI
Summary of the method: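 Run at NCI under its standard single-dose protocol against a leukemia cell panel. Cells were exposed to 10 µM; growth was read by sulforhodamine B staining of cellular protein and expressed as % growth inhibition versus untreated control. Values above 100% mean the cell population fell below the starting count (cytocidal). Each value is the average of duplicates.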

[3] = tested on: K562; assay: Growth inhibition of human K562 cells at 10 uM after 48 hrs by SRB assay relative to control; conditions: K562, 48 h, read-out: GI; summary of the method: as §1
[4] = tested on: MOLT-4; assay: Growth inhibition of human MOLT4 cells at 10 uM after 48 hrs by SRB assay relative to control; conditions: MOLT-4, 48 h, read-out: GI; summary of the method: as §1
[5] = tested on: RPMI-8226; assay: Growth inhibition of human RPMI8226 cells at 10 uM after 48 hrs by SRB assay relative to control; conditions: RPMI-8226, 48 h, read-out: GI; summary of the method: as §1
[6] = tested on: HOP-62; assay: Growth inhibition of human HOP62 cells at 10 uM after 48 hrs by SRB assay relative to control; conditions: HOP-62, 48 h, read-out: GI; summary of the method: as §1
[7] = tested on: NCI-H226; assay: Growth inhibition of human NCI-H226 cells at 10 uM after 48 hrs by SRB assay relative to control; conditions: NCI-H226, 48 h, read-out: GI; summary of the method: as §1
[8] = tested on: NCI-H23; assay: Growth inhibition of human NCI-H23 cells at 10 uM after 48 hrs by SRB assay relative to control; conditions: NCI-H23, 48 h, read-out: GI; summary of the method: as §1
[9] = tested on: NCI-H460; assay: Growth inhibition of human NCI-H460 cells at 10 uM after 48 hrs by SRB assay relative to control; conditions: NCI-H460, 48 h, read-out: GI; summary of the method: as §1
[10] = tested on: NCI-H522; assay: Growth inhibition of human NCI-H522 cells at 10 uM after 48 hrs by SRB assay relative to control; conditions: NCI-H522, 48 h, read-out: GI; summary of the method: as §1
[11] = tested on: HCT-15; assay: Growth inhibition of human HCT15 cells at 10 uM after 48 hrs by SRB assay relative to control; conditions: HCT-15, 48 h, read-out: GI; summary of the method: as §1
[12] = tested on: HT-29; assay: Growth inhibition of human HT-29 cells at 10 uM after 48 hrs by SRB assay relative to control; conditions: HT-29, 48 h, read-out: GI; summary of the method: as §1
[13] = tested on: SW-620; assay: Growth inhibition of human SW620 cells at 10 uM after 48 hrs by SRB assay relative to control; conditions: SW-620, 48 h, read-out: GI
Summary of the method: (§2)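 NCI screen against its human cancer cell line panel by the standard NCI protocol, SRB protein stain. Single dose of 10 μM. Percent growth inhibition versus control; values above 100% mean the cell population fell below the starting number. Each value is the mean of duplicates.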

[14] = tested on: SF-295; assay: Growth inhibition of human SF295 cells at 10 uM after 48 hrs by SRB assay relative to control; conditions: SF-295, 48 h, read-out: GI; summary of the method: as §1
[15] = tested on: SF-539; assay: Growth inhibition of human SF539 cells at 10 uM after 48 hrs by SRB assay relative to control; conditions: SF-539, 48 h, read-out: GI; summary of the method: as §1
[16] = tested on: SNB-19; assay: Growth inhibition of human SNB19 cells at 10 uM after 48 hrs by SRB assay relative to control; conditions: SNB-19, 48 h, read-out: GI; summary of the method: as §2
[17] = tested on: SNB-75; assay: Growth inhibition of human SNB75 cells at 10 uM after 48 hrs by SRB assay relative to control; conditions: SNB-75, 48 h, read-out: GI; summary of the method: as §2
[18] = tested on: Malme-3M; assay: Growth inhibition of human MALME-3M cells at 10 uM after 48 hrs by SRB assay relative to control; conditions: read-out: GI; summary of the method: as §1
[19] = tested on: MDA-MB-435; assay: Growth inhibition of human MDA-MB-435 cells at 10 uM after 48 hrs by SRB assay relative to control; conditions: MDA-MB-435, 48 h, read-out: GI; summary of the method: as §1
[20] = tested on: SK-MEL-28; assay: Growth inhibition of human SK-MEL-28 cells at 10 uM after 48 hrs by SRB assay relative to control; conditions: SK-MEL-28, 48 h, read-out: GI; summary of the method: as §1
[21] = tested on: SK-MEL-5; assay: Growth inhibition of human SK-MEL-5 cells at 10 uM after 48 hrs by SRB assay relative to control; conditions: SK-MEL-5, 48 h, read-out: GI; summary of the method: as §1
[22] = tested on: IGROV-1; assay: Growth inhibition of human IGROV1 cells at 10 uM after 48 hrs by SRB assay relative to control; conditions: IGROV-1, 48 h, read-out: GI; summary of the method: as §1
[23] = tested on: OVCAR-5; assay: Growth inhibition of human OVCAR5 cells at 10 uM after 48 hrs by SRB assay relative to control; conditions: OVCAR-5, 48 h, read-out: GI; summary of the method: as §1
[24] = tested on: OVCAR-8; assay: Growth inhibition of human OVCAR8 cells at 10 uM after 48 hrs by SRB assay relative to control; conditions: OVCAR-8, 48 h, read-out: GI; summary of the method: as §1
[25] = tested on: 786-0; assay: Growth inhibition of human 786-0 cells at 10 uM after 48 hrs by SRB assay relative to control; conditions: 786-0, 48 h, read-out: GI; summary of the method: as §1
[26] = tested on: ACHN; assay: Growth inhibition of human ACHN cells at 10 uM after 48 hrs by SRB assay relative to control; conditions: read-out: GI; summary of the method: as §1
[27] = tested on: RXF 393; assay: Growth inhibition of human RXF393 cells at 10 uM after 48 hrs by SRB assay relative to control; conditions: RXF 393, 48 h, read-out: GI; summary of the method: as §1
[28] = tested on: SN12C; assay: Growth inhibition of human SN12C cells at 10 uM after 48 hrs by SRB assay relative to control; conditions: read-out: GI; summary of the method: as §1
[29] = tested on: TK-10; assay: Growth inhibition of human TK10 cells at 10 uM after 48 hrs by SRB assay relative to control; conditions: TK-10, 48 h, read-out: GI; summary of the method: as §2
[30] = tested on: PC-3; assay: Growth inhibition of human PC3 cells at 10 uM after 48 hrs by SRB assay relative to control; conditions: PC-3, 48 h, read-out: GI; summary of the method: as §1
[31] = tested on: DU-145; assay: Growth inhibition of human DU145 cells at 10 uM after 48 hrs by SRB assay relative to control; conditions: DU-145, 48 h, read-out: GI; summary of the method: as §1
[32] = tested on: BT-549; assay: Growth inhibition of human BT549 cells at 10 uM after 48 hrs by SRB assay relative to control; conditions: BT-549, 48 h, read-out: GI; summary of the method: as §1
[33] = tested on: MDA-MB-468; assay: Growth inhibition of human MDA-MB-468 cells at 10 uM after 48 hrs by SRB assay relative to control; conditions: MDA-MB-468, 48 h, read-out: GI; summary of the method: as §1

SMILES | inhibition of growth at 10 µM [1] [%] | inhibition of growth at 10 µM [2] [%] | inhibition of growth at 10 µM [3] [%] | inhibition of growth at 10 µM [4] [%] | inhibition of growth at 10 µM [5] [%] | inhibition of growth at 10 µM [6] [%] | inhibition of growth at 10 µM [7] [%] | inhibition of growth at 10 µM [8] [%] | inhibition of growth at 10 µM [9] [%] | inhibition of growth at 10 µM [10] [%] | inhibition of growth at 10 µM [11] [%] | inhibition of growth at 10 µM [12] [%] | inhibition of growth at 10 µM [13] [%] | inhibition of growth at 10 µM [14] [%] | inhibition of growth at 10 µM [15] [%] | inhibition of growth at 10 µM [16] [%] | inhibition of growth at 10 µM [17] [%] | inhibition of growth at 10 µM [18] [%] | inhibition of growth at 10 µM [19] [%] | inhibition of growth at 10 µM [20] [%] | other results
COc1cc2oc(-c3cccc(NC(=O)c4ccc5c(c4)OCO5)c3)cc(=O)c2c(OC)c1OC | 112 | 65.4 | 82.6 | 97.1 | 154 | 45.6 | 34.3 | 47.1 | 72.8 | 63.3 | 67.9 | 70.6 | 36 | 46.1 | 43 | 54.4 | 32.6 | 23.6 | 46.7 | 44.9 | inhibition of growth at 10 µM [21]: 83.6%; inhibition of growth at 10 µM [22]: 53%; inhibition of growth at 10 µM [23]: 6.14%; inhibition of growth at 10 µM [24]: 53.7%; inhibition of growth at 10 µM [25]: 80.5%; inhibition of growth at 10 µM [26]: 52.2%; inhibition of growth at 10 µM [27]: 53.5%; inhibition of growth at 10 µM [28]: 57.9%; inhibition of growth at 10 µM [29]: 38.4%; inhibition of growth at 10 µM [30]: 112%; inhibition of growth at 10 µM [31]: 47.1%; inhibition of growth at 10 µM [32]: 58.6%; inhibition of growth at 10 µM [33]: 24.5%
COc1cccc(NC(=O)c2cccc(-c3cc(=O)c4c(O)c(OC)c(OC)cc4o3)c2)c1 | 34.7 | 17.5 | 16.9 | 24.2 | 53.6 | 37.5 | 41.5 | 25.4 | 31.4 | 59.8 | 25.7 | 15.6 | 18.4 | 17.6 | 20.7 | 16.4 | 1.94 | 12.3 | 22.6 | 14.2 | inhibition of growth at 10 µM [21]: 26.8%; inhibition of growth at 10 µM [22]: 12%; inhibition of growth at 10 µM [23]: 8.5%; inhibition of growth at 10 µM [24]: 62.5%; inhibition of growth at 10 µM [25]: 14.2%; inhibition of growth at 10 µM [26]: 33.8%; inhibition of growth at 10 µM [27]: 25.8%; inhibition of growth at 10 µM [28]: 19%; inhibition of growth at 10 µM [29]: 6.27%; inhibition of growth at 10 µM [30]: 39.3%; inhibition of growth at 10 µM [31]: 19.4%; inhibition of growth at 10 µM [32]: 30.5%; inhibition of growth at 10 µM [33]: 46%
